Measurements pooled from the literature.
Compare with care: the assays were run in different laboratories.
HTR5A: 5-hydroxytryptamine receptor 5A (HTR5A, Homo sapiens, UniProt P47898)
PIK3CD: Phosphatidylinositol 4,5-bisphosphate 3-kinase catalytic subunit delta isoform (PIK3CD, Homo sapiens, UniProt O00329)
Kir1 channel protein: Kir1 channel protein (Aedes aegypti, UniProt L0EQS9)
GRM8: Metabotropic glutamate receptor 8 (GRM8, Homo sapiens, UniProt O00222)
DRD4: D(4) dopamine receptor (DRD4, Homo sapiens, UniProt P21917)

Compound | target | test | conditions | measurement | value
CC(C)c1nc2cc(OCCCCN3CCN(c4cccc5c4OCCO5)CC3)ccc2s1 | HTR5A | ligand displacement, radioligand | – | Ki | 330 nM
CCC(=O)N1CCC(C(=O)NCC(=O)N2CCN(c3nc(-c4cnc(N)nc4C(F)F)nc(N4CCOCC4)n3)CC2)CC1 | PIK3CD | binding, competition with immobilised ligand | – | Kd | 1.6 nM
CN1CCN(c2ccc(Nc3ncc4cc(C#N)c(=O)n(C5CCCC5)c4n3)cc2)CC1 | Calcium/calmodulin-dependent protein kinase type 1 (CAMK1, Homo sapiens, UniProt Q14012) | enzyme activity, inhibitor | – | IC50 | > 10000 nM
Cc1cnc(-c2ccc(-c3ccc(NC(=O)Nc4c(F)cc(F)cc4F)cc3F)c3c2C(=O)NC3)[nH]1 | Mast/stem cell growth factor receptor Kit (KIT, Homo sapiens, UniProt P10721) | binding, competition with immobilised ligand | – | Kd | 0.8 nM
CCN(CC)c1ccc(C2Nc3ccc(C(=O)c4ccccc4)cc3NC3=C2C(=O)CC(C)(C)C3)cc1 (stereo not drawn) | HTR5A | cell-free assay, radioligand | – | Ki | 7960 nM
O=[N+]([O-])c1ccc(N2CCN(S(=O)(=O)c3ccc(Cl)cc3)CC2)cc1NCc1ccco1 | Kir1 channel protein | ion current, inhibitor, patch clamp | – | IC50 | 34.2 nM
CC1=C(O)C(=O)OC1C (stereo not drawn) | OR8D1 (Homo sapiens, UniProt Q8WZ84, del306-308) | cAMP, agonist, luciferase | – | EC50 | 4.5 µM
COc1ccc(-c2nsc(NC(=O)[C@@H]3C[C@H]3C)c2C)cc1 | GRM8 | calcium signal, agonist | – | EC50 | > 25 µM
CCS(=O)(=O)N1CCN(c2ccc([N+](=O)[O-])c(NCc3cccnc3)c2)CC1 | Kir1 channel protein | ion flux, inhibitor | – | IC50 | 21000 nM
COc1ccc(CCC2=NCCN2CCc2ccccc2)cc1 | DRD4 | ligand displacement, radioligand | – | Ki | 501 nM
CS(=O)(=O)C1(CNCc2cccc3cccnc23)CC1 | HTR5A | ligand displacement, radioligand | – | Ki | 41.7 nM
O=[N+]([O-])c1ccc(N2CCN(S(=O)(=O)c3ccc(F)cc3)CC2)cc1NCc1cccnc1 | Kir1 channel protein | ion current, inhibitor, patch clamp | – | IC50 | 57 nM
O=C1c2ccccc2CCN1CCCCN1CCN(c2ccccn2)CC1 | DRD4 | ligand displacement, radioligand | – | Ki | 14.5 nM
COc1cc(F)cc2c(N3CCN4c5ccccc5OC[C@@H]4C3)c(C#N)nnc12 (single isomer, unassigned) | GRM8 | calcium signal, positive allosteric modulator | – | EC50 | > 30 µM
COc1ccc(F)cc1C(=O)NCc1ccc(-c2nn([C@@H](C)C(F)(F)F)c(N)c2C(N)=O)cc1 | Tyrosine-protein kinase BTK (BTK, Homo sapiens, UniProt Q06187, C481S) | phosphorylation in cells, inhibitor | – | IC50 | 8.1 nM
CC[C@@H]1C(=O)OC[C@@H]1Cc1cncn1C | Cytochrome P450 2E1 (CYP2E1, Homo sapiens, UniProt P05181) | enzyme activity, inhibitor | 10 min, pH 6.8 | Ki | 765000 nM
CCCCN1CCC(COC(=O)c2ccc(N)c(OCF)c2)CC1 | HTR5A | cell-free assay, radioligand | – | Ki | > 10000 nM
O=S(=O)(c1ccc(Cl)cc1)N1CCN(c2ccc(C(F)(F)F)c(NCc3ccncc3)c2)CC1 | Kir1 channel protein | ion flux, inhibitor | – | IC50 | 4000 to 9000 nM
Nc1nc2c(ncn2[C@@H]2O[C@H](COP(=O)(O)OP(=O)(O)O)[C@@H](OP(=O)(O)OP(=O)(O)O)[C@H]2O)c(=O)[nH]1 | cmk (Escherichia coli, UniProt P0A6I0) | binding, ITC | – | Kd | 79000 nM
Clc1ccc(CNC[C@H]2CCn3ccnc3C2)c2ncccc12 | HTR5A | ligand displacement, radioligand | – | Ki | 3240 nM
COc1ccccc1N1CCN(CCCCN2CCc3ccccc3C2=O)CC1 | DRD4 | ligand displacement, radioligand | – | Ki | 6 nM
CCn1c(-c2nc3ccc(C(=O)N4CCCC(N)C4)cc3n2C)cc2ccccc21 (stereo not drawn) | Nuclear receptor subfamily 1 group I member 2 (NR1I2, Homo sapiens, UniProt O75469) | reporter gene, agonist, luciferase | – | EC50 | > 50.1 µM
C=CC(=O)N1CCC(C(=O)NCC(=O)N2CCN(c3nc(-c4cnc(N)nc4C(F)F)nc(N4CCOCC4)n3)CC2)CC1 | PIK3CD | binding, competition with immobilised ligand | – | Kd | 0.71 nM
CC[C@H](NC(=O)[C@H](CS(=O)(=O)CC1CC1)N[C@@H](c1ccc(F)cc1)C(F)(F)F)C(=O)C(=O)NC1CC1 | Cathepsin F (Homo sapiens, UniProt Q9UBX1) | enzyme activity, inhibitor, fluorescence | with preincubation | Ki | 4.7 nM
